Marks after values point to notes of the source that are not given here.
Experiments:
[1] = test system: human microvascular endothelial (HMVE) cells; assay: HMVE cell growth inhibition; type: cell-based; conditions: 0.5 μM
KG-1 AML cells [2] = assay: KG-1 proliferation inhibition; type: cell-based, human
Summary of the method: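 KG-1 cells in medium with 5% FBS attached overnight and were then exposed to test compound in Me2SO or to Me2SO alone (final 0.1%) for the indicated time. Cells were harvested and counted with a hemocytometer in triplicate wells. Proliferation inhibition is given as IC50 and as percent inhibition at the highest concentration tested.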

[3] = test system: IGROV ovarian cancer cells; conditions: at antiproliferative IC80 value, propidium iodide staining; cited from earlier work
[4] = doses found to induce cancer cell apoptosis in vitro; cited from earlier work
AML animal model = conditions: cited from earlier work
[5] = target: T1, recombinant human small heterodimer partner (SHP) (Homo sapiens, UniProt Q15466); conditions: cited from earlier work
T1 sequence (Q15466 1-257): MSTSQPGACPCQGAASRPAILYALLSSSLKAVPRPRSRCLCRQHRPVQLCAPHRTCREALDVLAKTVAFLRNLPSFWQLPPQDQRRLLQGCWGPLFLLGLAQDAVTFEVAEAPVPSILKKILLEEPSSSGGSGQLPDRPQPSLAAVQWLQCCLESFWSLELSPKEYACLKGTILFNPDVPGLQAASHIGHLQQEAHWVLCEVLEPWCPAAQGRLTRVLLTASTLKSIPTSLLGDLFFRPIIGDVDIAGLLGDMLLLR

KG-1 AML cells [6] = assay: KG-1 cell apoptosis; type: cell-based, human
Summary of the method: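 Cells in medium with 5% FBS attached overnight, then exposed to test compound in Me2SO or to Me2SO alone (final 0.1%). Exposure was 24 h for HL-60R and 48 h for KG-1. Apoptotic cells were scored by acridine orange staining on at least three replicates and expressed as percent apoptosis.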

[7] = test system: DU-145, MDA-MB-231 and H292 cancer cell lines; assay: Proliferation inhibition of the three solid tumor cell lines; type: cell-based, human
Summary of the method: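 DU-145, MDA-MB-231 and H292 cells attached for 24 h and were then treated for 72 h with test compound in Me2SO or with vehicle alone (final Me2SO 0.1%). Medium and compound were replaced at 48 h. Viable cells were measured by tetrazolium (MTS-type) reduction in triplicate per concentration, and IC50 values were calculated from these counts.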

CC(C)(C)c1cc(-c2ccc3cc(C(=O)O)ccc3c2)ccc1O [compound 21]
reduction of HMVE cell growth inhibition relative to 13 [1]: 7 fold

O=C(O)c1ccc2cc(-c3cccc(C45CC6CC(CC(C6)C4)C5)c3)ccc2c1 [compound 18]
HMVE cell growth inhibition at 72 h (%) ([1]; 72 h (Table 1)): moderate

CC(=O)Nc1ccc(-c2ccc(/C=C/C(=O)O)cc2Cl)cc1C12CC3CC(CC(C3)C1)C2 [compound 2]
further reduction of KG-1 antiproliferative activity relative to 3 (KG-1 AML cells [2]; 5.0 μM): 50%

O=C(O)/C=C/c1ccc(-c2ccc(O)c(C34CC5CC(CC(C5)C3)C4)c2)cc1 [compound 15, (E)-4-[3′-(1-adamantyl)-4′-hydroxyphenyl]cinnamic acid]
apoptosis induced in ovarian cancer cell line [3]: 50%
adverse systemic effects in mice [4]: produced adverse systemic effects

O=C(O)/C=C/c1ccc(-c2ccc(O)c(C34CC5CC(CC(C5)C3)C4)c2)c(Cl)c1 [compound 1, (E)-4-[3′-(1-adamantyl)-4′-hydroxyphenyl]-3-chlorocinnamic acid]
survival in an AML animal model (AML animal model): extension of survival

O=C(O)c1ccc2cc(-c3ccc(O)c(C45CC6CC(CC(C6)C4)C5)c3)ccc2c1 [compound 13, 6-[3′-(1-adamantyl)-4′-hydroxyphenyl]-2-naphthoic acid]
affinity of [5,5′-3H2]AHPN for recombinant human SHP [5]: low nanomolar affinity

O=C(O)/C=C/c1ccc(-c2ccc(F)cc2)c(Cl)c1 [compound 5]
% inhibition of KG-1 proliferation at highest concentration evaluated (KG-1 AML cells [2]; 5 μM, 48 h): 0%

CC(C)(C)C#Cc1cc(-c2ccc(/C=C/C(=O)O)cc2Cl)ccc1O [compound 6]
KG-1 antiproliferative activity as fraction of that of 1 (KG-1 AML cells [2]; 5.0 μM): approximately one-third

Nc1ccc(-c2ccc(/C=C/C(=O)O)cc2Cl)cc1C12CC3CC(CC(C3)C1)C2 [compound 3]
weakening of KG-1 apoptosis induction relative to 1 (KG-1 AML cells [6]; 1.0 μM): 67%
weakening of KG-1 apoptosis induction relative to 1 (KG-1 AML cells [6]; 5.0 μM): 27%
KG-1 apoptosis at 48 h (%) (KG-1 AML cells [6]; 5.0 μM): 40 ^j %
increase of IC50 for KG-1 proliferation inhibition compared to 1 (KG-1 AML cells [2]): ~3.6 fold
calculated IC50 values higher than those of 1, three solid tumor cell lines [7]: 3–4 fold

O=C(O)/C=C/c1ccc(-c2ccc(O)c(C34CC5CC(CC3C5)C4)c2)c(Cl)c1 [compound 8]
KG-1 apoptotic activity as % of that exhibited by 1 (KG-1 AML cells [6]; 5.0 μM): 31%
KG-1 apoptosis at 48 h (%) (KG-1 AML cells [6]; 5.0 μM): 16 ^j %
KG-1 proliferation inhibition relative to 1 (KG-1 AML cells [2]; 5.0 μM): 1.2 fold
calculated IC50 values higher than those of 1, three solid tumor cell lines [7]: 10–20 fold
